Screens: PubChem, several laboratories
Hits are enriched below; roughly 1.5% of the tested compounds scored in any of these assays.
Hsp70 act – switches on Hsp70 transcription; AID 1203; activation, % at 10 µM; 200,000 compounds, 0.04% hits; HeLa Hsp70 promoter luciferase reporter, luminescence; scaled: vehicle 0, proteasome-inhibitor control 100%;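 active means activation above the mean across all tested compounds plus 3 SD, cutoff set per campaign, cut at about 5.5% in these data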;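 further: 100% = MG132 at 30 µM as the positive control and 0% = DMSO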
PKD1 kinase inh – blocks activity of human protein kinase D1. inhibition, % (concentration not given with the values). 200,000 compounds, 0.056% hits. PKD1 kinase fluorescence polarization assay; in the data active means inhibition above about 50%
PP1 counter – blocks human PP1-alpha phosphatase, a PP5 counter-screen | 320,000 compounds, 0.9% hits | purified PP1alpha, OMFP fluorescence | P62136 | inhibition, % at 6.7 µM;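 active means inhibition above the mean inhibition of all tested compounds plus 3 SD, computed separately for each screening campaign, cut at about 15% in these data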
p97 ATPase inh – human p97 ATPase inhibition; P55072; inhibition, % at 8 µM; recombinant p97 ATPase, Kinase-Glo ATP luminescence, 3 h; 220,000 compounds, 0.42% hits; in the data active means inhibition above about 15%;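 further: 0% = DMSO vehicle and 100% = wells lacking enzyme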
RBBP9 inhibitor – human RBBP9 hydrolase inhibition; O75884; recombinant RBBP9, FP-Rh probe fluorescence polarization; inhibition, % at 7.94 µM; 220,000 compounds, 0.2% hits;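 active means inhibition above the campaign mean of all tested compounds plus 3 SD, cut at about 14% in these data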;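 further: plate controls were DMSO wells with RBBP9 for no effect and wells lacking RBBP9 protein for full effect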
Target sequence (O75884 whole entry, looked up): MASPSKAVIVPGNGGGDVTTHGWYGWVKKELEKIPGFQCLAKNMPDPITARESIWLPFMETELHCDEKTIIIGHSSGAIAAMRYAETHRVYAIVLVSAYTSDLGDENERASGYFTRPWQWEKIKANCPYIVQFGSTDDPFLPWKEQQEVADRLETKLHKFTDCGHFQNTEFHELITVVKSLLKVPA
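Controls: DMSO-treated enzyme wells and wells lacking RBBP9 | Material: RBBP9 protein | Technique: Fluorescence polarization | Replication: Single well per compound, no replicates | Buffer or medium: Tris-NaCl-Pluronic buffer, pH 8.0 | Timing: 30 min compound preincubation, 45 min probe labeling, 25 °C | Read-out basis: Percent inhibition from mP, scaled between DMSO and no-protein wells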
PP5 primary – blocks human protein phosphatase 5 activity; P53041; purified PP5c, OMFP substrate fluorescence; inhibition, % at 6.7 µM; 320,000 compounds, 0.18% hits; AID 1987;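 active means inhibition above the campaign's mean inhibition across all tested compounds plus 3 SD, cut at about 9.5% in these data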;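 further: 0% = DMSO only and 100% = 100 µM cantharidin control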
Target sequence (P53041 whole entry, looked up): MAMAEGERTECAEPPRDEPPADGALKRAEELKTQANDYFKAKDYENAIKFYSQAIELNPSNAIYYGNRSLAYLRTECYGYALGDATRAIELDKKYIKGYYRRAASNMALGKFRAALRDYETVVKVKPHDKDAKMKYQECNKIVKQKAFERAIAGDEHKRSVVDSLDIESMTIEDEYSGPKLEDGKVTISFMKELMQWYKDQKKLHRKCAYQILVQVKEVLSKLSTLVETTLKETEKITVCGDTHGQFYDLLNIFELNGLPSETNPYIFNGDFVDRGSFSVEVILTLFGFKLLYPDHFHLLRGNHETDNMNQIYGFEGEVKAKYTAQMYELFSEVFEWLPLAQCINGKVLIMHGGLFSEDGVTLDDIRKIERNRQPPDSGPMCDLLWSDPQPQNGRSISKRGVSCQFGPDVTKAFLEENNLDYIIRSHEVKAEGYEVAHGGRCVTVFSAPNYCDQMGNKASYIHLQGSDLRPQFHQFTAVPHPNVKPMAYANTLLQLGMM
Active calls of the source: *; · = not tested or not shown; ! = not active in a repeat.

SMILES | Hsp70 act | PKD1 kinase inh | PP1 counter | p97 ATPase inh | RBBP9 inhibitor | PP5 primary
CCOc1ccccc1CN1CCNC(=O)C1CC(=O)N(C)CCc1cnn(C)c1 (stereo unspecified) | · | · | -2 | · | · | 1
CCOc1ccc(NC(=O)c2c[nH]n3c(=O)cc(C4CCN(C(=O)OC(C)(C)C)CC4)nc23)cc1 | · | · | 16* | 1 | 5 | 4
CCCCOc1cccc(C(=O)Nc2ccc(S(=O)(=O)Nc3nnc(CC)s3)cc2)c1 | · | · | 15* | · | · | 4
COC(=O)/C(=N/Nc1ccccc1OC)N1CCCc2ccccc21 | · | · | 0 | -9 | 9 | 2
CCOC(=O)N1CCN(S(=O)(=O)c2ccc(C(=O)NNc3nc4ccc(Cl)cc4s3)cc2)CC1 | 0 | -3 | 16* | 10 | -7 | 0
Cc1onc(-c2ccccc2Cl)c1C(=O)OCC(=O)Nc1cccc(S(=O)(=O)N2CCOCC2)c1 | 0 | 3 | 4 | 3 | -4 | 2
COc1ccc(C(=O)CSc2ccc(-c3ccccc3)nn2)cc1 | 0 | -6 | 3 | -5 | -6 | 1
O=C(Nc1nccs1)c1ccc(-c2ccc(Cl)cc2)o1 | 0 | 0 | 2 | 0 | -4 | 1
CCCCC(=O)NNC(=O)c1c(O)c2ccccc2[nH]c1=O | · | · | 0 | -8 | -8 | -3
CN(C(=O)COc1cccc(C#N)c1)C1CCS(=O)(=O)C1 (stereo unspecified) | · | · | 0 | · | · | 1
O=c1c(-c2nnc(SCc3ccc(Cl)cc3Cl)o2)cccn1Cc1ccccc1 | 0 | 5 | 16* | 0 | -9 | -2
CCCc1nnc(SCC(=O)N2CCCCC2C)n1CCOC (stereo unspecified) | 0 | -4 | -1 | 7 | 13 | -2
COc1cccc2c1C(=O)c1c(O)c3c(c(O)c1C2=O)C[C@@](O)(C(=O)CO)C[C@@H]3O[C@H]1C[C@H](N)[C@H](O)[C@H](C)O1 | 4 | 75* | -3 | -4 | 10 | 0
O=C1CCC([N+](=O)[O-])C(c2ccc3c(c2)OCO3)N1 (stereo unspecified) | 0 | -6 | -3 | -3 | -6 | -3
O=C1OCCC1Sc1nnc(-c2ccc(Cl)cc2Cl)o1 (stereo unspecified) | · | · | -5 | 5 | 5 | 2
COc1cccc(-c2nc(SCC(=O)Nc3nc(-c4ccccc4)c(C)s3)[nH]c(=O)c2C#N)c1 | 0 | -1 | 17* | 4 | -13 | 1
COc1ccc(C(=O)CCC(=O)N2CCN(c3ccc([N+](=O)[O-])cc3)CC2)cc1 | · | · | 16* | · | · | 0
Cc1ccc(C)c(S(=O)(=O)N2CCN(C(=O)c3cc(S(=O)(=O)NCc4ccccc4)ccc3C)CC2)c1 | · | · | -10 | · | · | -2
O=C(C1=C(O)C(=O)N(CCN2CCOCC2)C1c1ccc(Cl)cc1)c1cc2ccccc2o1 (stereo unspecified) | · | · | 19* | · | · | 4
COc1ccc(C(=O)NCc2nnc(SCC(=O)Nc3cccc(F)c3)o2)cc1 | 0 | -4 | -7 | 2 | 5 | 2
CC(C)c1ccc(CN(C)C(=O)c2ccc(S(=O)(=O)NCc3ccco3)cc2)cc1 | · | · | -2 | · | · | 3
S=C1NCCC12C(=S)Nc1ccccc12 (stereo unspecified) | · | · | -5 | · | · | 1
Cc1nc(SCc2ccc(Cl)c(Cl)c2)ncc1C(=O)O | 0 | -5 | 1 | -3 | -5 | 3
O=c1cc(O)c2c(=O)n(Cc3ccccc3)c3ccccc3c2o1 | 0 | -2 | 29* | 10 | -9 | -1
O=C(/C=C/c1ccccc1)NC(N1CCOCC1)C(Cl)(Cl)Cl (stereo unspecified) | 0 | 4 | 3 | 1 | 4 | 4
SMILES | Hsp70 act | PKD1 kinase inh | PP1 counter | p97 ATPase inh | RBBP9 inhibitor | PP5 primary
Cc1ccc(NC(=Nc2ccc(Br)cc2)N2CCOCC2)cc1C | · | · | -3 | · | · | 1
OC(Cn1ccnc1)c1ccc(Cl)cc1Cl (stereo unspecified) | 0 | -1 | 0 | -2 | -4 | 1
Nc1nonc1-n1nnc(C(=O)N/N=C/c2cc(Cl)ccc2O)c1CN1CCCCCC1 | · | · | 16* | · | · | 2
CCCCC1CC(CSC(=N)N)OC1=O (stereo unspecified) | 0 | -3 | -3 | 1 | -2 | 3
COc1cccc(/C=N/Nc2nc(Nc3ccc([N+](=O)[O-])cc3)nc(N3CCCC3)n2)c1O | 1 | -5 | 16* | 10 | -6 | 5
Cc1cc(C(=O)Cn2nc(C(=O)O)c3ccccc3c2=O)c(C)n1-c1ccc(OC(F)F)cc1 | 0 | -1 | 16* | -2 | -16 | 0
N=C1S/C(=C\c2cccc3ccccc23)C(=O)N1c1ccc(F)cc1 | 0 | 2 | 17* | 2 | -10 | 1
O=C(c1ccc(-c2cc3ccccc3oc2=O)cc1)N1CCN(c2ccc(Cl)cc2[N+](=O)[O-])CC1 | 0 | -1 | 16* | 3 | -8 | 4
O=C(CCN1CCCCCC1)c1ccccc1 | -1 | -9 | 0 | 4 | 18* | -2
COc1ccc(NC(=O)CCOc2ccccc2C)cc1S(=O)(=O)N1CCCCC1 | · | · | 0 | · | · | 2
COC(=O)c1ccccc1NC(=S)NC(=O)c1cccc2ccccc12 | 0 | 0 | 1 | 34* | -7 | 2
N#C/C(=C(O)\C=C\c1ccccc1)c1nc2ccccc2[nH]1 | · | · | 16* | 3 | -2 | 3
CC1(C)C(/C=C/C=C/C=C/C=C2\N(CCCCS(=O)(=O)O)c3ccc4ccccc4c3C2(C)C)=[N+](CCCCS(=O)(=O)[O-])c2ccc3ccccc3c21 | · | · | 59* | · | · | 3
Cc1ccc(C(C(=O)NC2CCCC2)N2CCCCC2)cc1 (stereo unspecified) | 0 | -2 | -3 | 2 | -3 | 3
CCCc1ccc(-c2cc(C(=O)N/N=C/c3ccc([N+](=O)[O-])o3)c3ccccc3n2)cc1 | 0 | -5 | 17* | 0 | 0 | 0
O=C(CC1S/C(=N/N=C/c2c[nH]c3ccccc23)NC1=O)Nc1ccccc1 (stereo unspecified) | 0 | -8 | 5 | 5 | -5 | 0
COC(=O)c1[nH]c2cc(OC)c(OC)cc2c1/C=N/Nc1ccccc1 | · | · | -3 | · | · | 5
COc1ccccc1C(=O)NCCC(=O)NCC1CCCO1 (stereo unspecified) | · | · | 2 | · | · | 1
O=C(c1ccccc1F)N(NC(=O)C(O)(c1ccccc1)c1ccccc1)c1ccccc1 | 0 | 1 | 17* | 3 | -5 | 2
Cc1ccc(S(=O)(=O)Nc2ccccc2C(=O)Nc2nc(-c3ccc(F)cc3)cs2)cc1 | 0 | 4 | 17* | -3 | -21 | 2
CC(C)N1CCc2c(sc(NC(=O)c3ccc(S(=O)(=O)N4CCc5ccccc54)cc3)c2C(N)=O)C1 | 0 | 2 | 17* | 7 | -3 | 4
Oc1ccc(C[C@@H]2CNCCN2CCc2cc(C(F)(F)F)cc(C(F)(F)F)c2)cc1 | · | · | 1 | · | · | 0
O=C1C(=O)N(C/C=C/c2ccccc2)c2ccccc21 | · | · | 17* | · | · | 0
CN(CC1CCCO1)S(=O)(=O)c1ccc(C(=O)Nc2ccccc2F)cc1 (stereo unspecified) | · | · | -2 | · | · | 3
